These results are taken from ChEMBL document CHEMBL3272082, “Racemic diastereoisomers of 1-amino-2-hydroxycyclopentanecarboxylic acid” (J Med Chem, 1976).

Activity calls are given as the source filed them. No cut-off for these calls is given here.

Data set [1] relates to Jensen sarcoma. In words: Inhibition of growth of rat Jensen sarcoma cells assessed as new cells at 50 ug/ml after 72 hrs in presence of 26 ug/ml serine (reference value: 100%). The class given is functional. Also on record: scale not given: the % may be the effect or the level left. A digest of the protocol: (§1)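 Jensen sarcoma cells seeded at 400000 cells/flask in replicate flasks in McCoy's 7a medium with 10% fetal calf serum, gassed with 8% CO2–92% air, 37°, 24 hr, then counted for zero time. Medium replaced with fresh medium containing analog at 50 μg/ml, with threonine added as listed and serine in medium at 26 μg/ml. Medium renewed at 48 hr. New cells counted at 72 hr, expressed as % of control in normal medium.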

For data set [2], the system named is Jensen sarcoma. In words: Inhibition of growth of rat Jensen sarcoma cells assessed as new cells at 50 ug/ml after 72 hrs in presence of 25 ug/ml threonine and 26 ug/ml serine (reference value: 100%). Type of data set: functional. Also noted: scale not given: the % may be the effect or the level left. A digest of the protocol: as §1
Data set [3] is described as follows: Retardation factor of the compound in cyclohexylamine-water-methyl ethyl ketone-1-butanol at 1:2.5:5:5 ratio by paper chromatography. The note with it: buffer. Type of data set: physicochemical. A digest of the protocol: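 Paper chromatography in cyclohexylamine–water–methyl ethyl ketone–1-butanol (1:2.5:5:5). Rf values compared with allothreonine and threonine run in the same system.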

The test system of data set [4] is Jensen sarcoma. In words: Inhibition of growth of rat Jensen sarcoma cells assessed as new cells at 50 ug/ml after 72 hrs in presence of 18 ug/ml threonine and 26 ug/ml serine (reference value: 100%). The class given is functional. Also noted: scale not given: the % may be the effect or the level left. A digest of the protocol:
as §1

Data set [5] deals with Jensen sarcoma. In words: Inhibition of growth of rat Jensen sarcoma cells assessed as new cells at 50 ug/ml after 72 hrs in presence of 50 ug/ml threonine and 26 ug/ml serine (reference value: 100%). Also noted: scale not given: the % may be the effect or the level left. The class given is functional. A digest of the protocol: as §1
The test system of data set [6] is Escherichia coli. Put plainly: Antimicrobial activity against Escherichia coli 9723 assessed as growth inhibition up to 300 ug/ml. The class given is functional, organism-based. A digest of the protocol: (§2)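 Microbial growth toxicity tested by typical microbial procedures; each isomer at concentrations up to 300 μg/ml.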
Data set [7] has as its system Escherichia coli. In words: Antimicrobial activity against Escherichia coli W assessed as growth inhibition up to 300 ug/ml. The class given is functional. A digest of the protocol: as §2
Another data set deals with Enterococcus faecalis. Put plainly: Antimicrobial activity against Streptococcus faecalis 8043 assessed as growth inhibition up to 300 ug/ml. The class given is functional, organism-based. A digest of the protocol:
as §2

Data set [8] relates to Leuconostoc mesenteroides. In words: Antimicrobial activity against Leuconostoc mesenteroides 10830 assessed as growth inhibition up to 300 ug/ml. Type of data set: functional. A digest of the protocol:
as §2

The subject of data set [9] is Lactiplantibacillus plantarum. In words: Antimicrobial activity against Lactobacillus arabinosus 8014 assessed as growth inhibition up to 300 ug/ml. Type of data set: functional, organism-based. A digest of the protocol:
as §2

In the case of `NC1(C(=O)O)CCCC1` [CYCLOLEUCINE], the Activity with Jensen sarcoma [1] amounted to 0%; with Jensen sarcoma [2], 5%.

`C[C@@H](O)[C@H](N)C(=O)O` [THREONINE]: in data set [3], the Rf is 0.54.

Consider `C[C@H](O)[C@H](N)C(=O)O`, for which, in data set [3], the Rf is recorded as 0.41.

As to `N[C@@]1(C(=O)O)CCC[C@H]1O` (relative stereo), in data set [3], the Rf came to 0.45. The Activity in the data set on Jensen sarcoma [1] stood at 12%; with Jensen sarcoma [4], 68%; in the data set with Jensen sarcoma [5] it was 68%. The “growth inhibition (GI)” value (with Escherichia coli [6]; with Escherichia coli [7]; in the data set on Enterococcus faecalis; in data set [8]; in data set [9]) was “inactive” each time.

As for `N[C@@]1(C(=O)O)CCC[C@@H]1O` (relative stereo), the Rf in [3] is reported as 0.38. Moreover, the Activity in the data set with Jensen sarcoma [1] came out at 12%; in the data set with Jensen sarcoma [4], 69%; with Jensen sarcoma [5], 68%. For the same compound, the “growth inhibition (GI)” value (with Escherichia coli [6]; with Escherichia coli [7]; in the data set on Enterococcus faecalis; in data set [8]; in data set [9]) was “inactive” in each case.
